From PubChem BioAssay AID624055 (Southern Research Specialized Biocontainment Screening …, 2012)
Values joined by “and” are separate entries in the source; they are usually repeats but may differ in a detail not shown here. Identical values can stand only once. Active and inactive are the calls of the source.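 Rule for the calls: active = compounds specific to the target that block phage lysis by more than 30% when retested across doses; inactive = the rest, not confirmed on retesting.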

Tested on: not listed separately
Assay: capsule biogenesis inhibitors via T7 lysis, dose response, EV36 K1 hybrid, OD600, round 6 (AID 624055)
Details: E. coli EV36 T7 phage lysis, OD600; at 50 µM (top of the series)
Procedure, shortened: (§1)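 Control set: C7 decapsulation treatment as phage lysis control; test system: Escherichia coli EV36, a K1:K-12 hybrid strain; input: overnight bacterial culture diluted 1:100 per well; signal: OD600 absorbance at phage infection and 3 h later; times: 1.5 h compound pre-exposure, 3 h post-infection; reagent: T7 phage infection after compound pre-exposure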

Row | Compound | phage lysis inhibition
1 | O=C(Nc1cc(-c2ccc(OC(F)(F)F)cc2)sc1C(=O)O)c1cccc(F)c1 | -12.3% (inactive)
2 | CC(C)(C)c1ccc(-c2cc(NC(=O)c3ccc(Br)s3)c(C(=O)O)s2)cc1 | -10.5% (inactive)
3 | O=C(NCc1ccncc1)c1ccc2ncsc2c1 | 128% (inactive)
4 | O=C(Nc1ccncc1)c1ccc2ncsc2c1 | 121% (inactive)
5 | O=C(Nc1cc(-c2ccc(OC(F)(F)F)cc2)sc1C(=O)O)c1cc2ccccc2o1 | -11.1% (inactive)
6 | COc1cc2sc(NC(=O)c3ccc(Br)s3)nc2cc1F | -13% (inactive)
7 | O=C(Nc1cc(-c2ccc(OCCCC(F)(F)F)cc2)sc1C(=O)O)c1cc(Br)c(Br)o1 | -18.4% (inactive) and -21% (inactive)
8 | O=C(NCCc1ccncc1)c1ccc2ncsc2c1 | 127% (inactive)
9 | O=C(NC1CCNCC1)c1ccc2ncsc2c1 | 135% (inactive)

Tested on: E. coli EV36 T7 phage lysis, OD600
Assay: as above
Details: not given
Procedure, shortened: as §1

Row | Compound | IC50 [µM]
10 | COc1ccc2nc(NC(=O)c3ccc(Br)s3)sc2c1 | < 0.21
11 | CCCc1ccc(-c2cc(NC(=O)c3ccc(Br)o3)c(C(=O)O)s2)cc1 | < 6.25
12 | CCCCOc1ccc(-c2cc(NC(=O)c3c(F)cc(F)cc3F)c(C(=O)O)s2)cc1 | < 6.25
13 | CCOc1ccc(-c2cc(NC(=O)c3c(F)cccc3F)c(C(=O)O)s2)cc1 | < 6.25
14 | O=C(Nc1cc(-c2ccc(OCCCC(F)(F)F)cc2)sc1C(=O)O)c1ccc(Br)o1 | < 6.25
15 | CCCc1ccc(-c2cc(NC(=O)c3c(F)cc(F)cc3F)c(C(=O)O)s2)cc1 | < 6.25
16 | O=C(O)c1sc(-c2ccc(OCC(F)(F)F)cc2)cc1NC(=O)c1c(F)cccc1F | < 6.25
17 | CCCOc1ccc(-c2cc(NC(=O)c3c(F)cc(F)cc3F)c(C(=O)O)s2)cc1 | < 6.25
18 | CCCc1ccc(-c2cc(NC(=O)c3c(F)cccc3F)c(C(=O)O)s2)cc1 | < 6.25
19 | O=C(Nc1cc(-c2ccc(OC(F)(F)F)cc2)sc1C(=O)O)c1ccc(Br)o1 | < 6.25
20 | O=C(O)c1sc(-c2ccc(OCCC(F)(F)F)cc2)cc1NC(=O)c1c(F)cc(F)cc1F | < 6.25
21 | O=C(Nc1ccncc1)c1ccc2ncsc2c1 | < 6.25
22 | CCCCOc1ccc(-c2cc(NC(=O)c3c(F)cccc3F)c(C(=O)O)s2)cc1 | < 6.25
23 | O=C(O)c1sc(-c2ccc(OCCCC(F)(F)F)cc2)cc1NC(=O)c1c(F)cc(F)cc1F | < 6.25
24 | O=C(Nc1cc(-c2ccc(OCCC(F)(F)F)cc2)sc1C(=O)O)c1ccc(Br)o1 | < 6.25
25 | O=C(Nc1cc(-c2ccc(OCC(F)(F)F)cc2)sc1C(=O)O)c1ccc(Br)o1 | < 6.25
26 | O=C(O)c1sc(-c2ccc(OCCCC(F)(F)F)cc2)cc1NC(=O)c1c(F)cccc1F | < 6.25
27 | CCCc1ccc(-c2cc(NC(=O)c3cc(Br)c(Br)o3)c(C(=O)O)s2)cc1 | < 6.25
28 | CCCCOc1ccc(-c2cc(NC(=O)c3cc(Br)c(Br)o3)c(C(=O)O)s2)cc1 | < 6.25
29 | [N-]=[N+]=NCCOc1ccc(-c2cc(NC(=O)c3c(F)cccc3F)c(C(=O)O)s2)cc1 | < 6.25
30 | CCOc1ccc(-c2cc(NC(=O)c3c(F)cccc3C(F)(F)F)c(C(=O)O)s2)cc1 | < 6.25
31 | CCOc1ccc(-c2cc(NC(=O)c3c(F)cc(F)cc3F)c(C(=O)O)s2)cc1 | < 6.25
32 | O=C(O)c1sc(-c2ccc(OCCC(F)(F)F)cc2)cc1NC(=O)c1c(F)cccc1F | < 6.25
33 | O=C(O)c1sc(-c2ccc(OC(F)(F)F)cc2)cc1NC(=O)c1c(F)cccc1F | < 6.25
34 | O=C(O)c1sc(-c2ccc(OCC(F)(F)F)cc2)cc1NC(=O)c1c(F)cc(F)cc1F | < 6.25
35 | CCCCOc1ccc(-c2cc(NC(=O)c3ccc(Br)o3)c(C(=O)O)s2)cc1 | < 6.25
